For experiment [1], the system named is Mycobacterium tuberculosis. Put plainly: Antitubercular activity against Mycobacterium bovis BCG after 6 days by microplate alamar blue assay. The format is functional. The settings on record: variant bovis BCG, 144 h. In outline: (§1)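 MABA run in 7H9GC medium, with drug diluted from DMSO stocks made at 100× the highest final concentration. Final levels were 100, 50, 10, 5, 2.5 and 1 μg/mL in triplicate, and the experiment was done three times. Inoculum was 2.5 × 10⁵ CFU/mL final. Alamar Blue plus Tween-80 was added once bacteria-only control wells turned pink, from day 6 on, and plates were read visually and by fluorescence after 24 h. Visual MIC is the lowest concentration preventing the blue-to-pink change. Mean percent inhibition was taken relative to bacteria-only and medium-only wells.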
A general note: The colour change of resazurin is a common sign of viable cells or microbes.

Experiment [2] deals with Mycobacterium tuberculosis. Put plainly: Antitubercular activity against Mycobacterium bovis BCG at 100 ug/ml after 6 days by microplate alamar blue assay. The format is functional. The settings on record: variant bovis BCG, 144 h. In outline: as §1
Experiment [3] deals with Mycobacterium tuberculosis. Nature of the experiment: Antitubercular activity against Mycobacterium bovis BCG at 50 ug/ml after 6 days by microplate alamar blue assay. The class given is functional. The settings on record: variant bovis BCG, 144 h. The procedure, abridged:
as §1

Experiment [4] concerns Mycobacterium tuberculosis. Put plainly: Antitubercular activity against Mycobacterium bovis BCG at 10 ug/ml after 6 days by microplate alamar blue assay. The settings on record: variant bovis BCG, 144 h. The format is functional. In outline:
as §1

For experiment [5], the system named is Mycobacterium tuberculosis. Put plainly: Antitubercular activity against Mycobacterium bovis BCG at 1 to 5 ug/ml after 6 days by microplate alamar blue assay. The format is functional, variant bovis BCG. The procedure, abridged:
as §1

Experiment [6] deals with Mycobacterium tuberculosis. Put plainly: Antitubercular activity against Mycobacterium bovis BCG at 5 ug/ml after 6 days by microplate alamar blue assay. The format is functional. The settings on record: variant bovis BCG, 144 h. The procedure, abridged: as §1
The test system of experiment [7] is Mycobacterium tuberculosis. Nature of the experiment: Antitubercular activity against Mycobacterium bovis BCG at 0.5 to 1 ug/ml after 6 days by microplate alamar blue assay. The format is functional, variant bovis BCG. The procedure, abridged:
as §1

The subject of experiment [8] is Mycobacterium tuberculosis. Put plainly: Antitubercular activity against Mycobacterium bovis BCG at 1 ug/ml after 6 days by microplate alamar blue assay. The settings on record: variant bovis BCG, 144 h. The class given is functional. The procedure, abridged:
as §1

Twelve compounds from ChEMBL document CHEMBL1212938, “Inhibition of mycobacterial replication by pyrimidines possessing various C-5 functionalities and related 2'-deoxynucleoside analogues using in vitro and in vivo models” (J Med Chem, 2010) can be followed below.

Converted amounts (≈) assume the structure as drawn.

Regarding `O=c1[nH]cc(C#Cc2ccccc2)c(=O)[nH]1`, in experiment [1], the MIC50 (as a rule, the lowest concentration that inhibits either 50% of growth or 50% of the strains tested, depending on the study) is not below 10 µg/mL. Also, in experiment [2], the inhibition (usually the share of the control response that was lost under treatment) at 100 µg/mL was determined as 90%. This compound also registered an inhibition at 50 µg/mL in experiment [3] of 90%. Also, in experiment [4], the inhibition at 10 µg/mL was found to be 40%.

Take `CCCc1ccc(C#Cc2c[nH]c(=O)[nH]c2=O)cc1`: the “inhibition (INH)” value in experiment [5] came to 50%. The same compound yielded an MIC50 in experiment [1] of 1 µg/mL (≈ 3.93 µM). In addition, the inhibition at 100 µg/mL in experiment [2] was 100%. In experiment [3], this compound had an inhibition at 50 µg/mL of 70%. This compound also registered an inhibition at 10 µg/mL in experiment [4] of 70%.

As to `CCCCCc1ccc(C#Cc2c[nH]c(=O)[nH]c2=O)cc1`, in experiment [5], the “inhibition (INH)” value is reported as 50%. The same compound showed an MIC50 in experiment [1] of 1 µg/mL (≈ 3.54 µM). Besides, in experiment [2], testing at 100 µg/mL gave an inhibition of 90%. Also, at 50 µg/mL the inhibition in experiment [3] was 60%. This compound also gave an inhibition at 10 µg/mL in experiment [4] of 60%.

For `O=c1[nH]cc(C#Cc2ccccn2)c(=O)[nH]1`, at 5 µg/mL the inhibition in experiment [6] was 60%. This compound also showed an MIC50 in experiment [1] of less than 5 µg/mL. In addition, the inhibition at 100 µg/mL in experiment [2] came to 90%. Moreover, at 50 µg/mL the inhibition in experiment [3] was 75%. In experiment [4], this compound returned an inhibition at 10 µg/mL of 75%.

With `C(C#Cc1ccccn1)#Cc1ccccn1`, the “inhibition (INH)” value in experiment [7] came to 80%. The MIC50 in experiment [1] is less than 0.5 µg/mL. The compound further showed an inhibition at 100 µg/mL in experiment [2] of 100%. The same compound gave an inhibition at 50 µg/mL in experiment [3] of 100%. In experiment [4], this compound yielded an inhibition at 10 µg/mL of 100%.

`CCCc1cc2c[nH]c(=O)nc2o1`: the MIC50 in experiment [1] was 10 µg/mL (≈ 56.1 µM). In experiment [2], 100 µg/mL produced 90% inhibition. The inhibition at 50 µg/mL in experiment [3] was determined as 50%. For the same compound, the inhibition at 10 µg/mL in experiment [4] was 50%.

For the compound `CCCCCc1cc2c[nH]c(=O)nc2o1`, the MIC50 in experiment [1] is 100 µg/mL (≈ 485 µM).

As for `O=c1[nH]c(=O)n([C@H]2C[C@H](O)[C@@H](CO)O2)cc1C#Cc1ccccn1`, in experiment [5], the “inhibition (INH)” value turned out to be 50%. In experiment [1], the MIC50 stood at 1 µg/mL (≈ 3.04 µM). Further, 100 µg/mL produced 50% inhibition in experiment [2]. In experiment [3], this compound came in with an inhibition at 50 µg/mL of 90%. In experiment [4], this compound came in with an inhibition at 10 µg/mL of 80%.

For `Nc1nc(=O)n([C@H]2C[C@H](O)[C@@H](CO)O2)cc1C#Cc1ccccn1`, the “inhibition (INH)” value in experiment [5] amounted to 50%. Further, the MIC50 in experiment [1] was found to be 1 µg/mL (≈ 3.05 µM). 100 µg/mL produced 90% inhibition in experiment [2]. Also, in experiment [3], the inhibition at 50 µg/mL stood at 90%. In addition, the inhibition at 10 µg/mL in experiment [4] worked out at 80%.

Take `N[C@@H]1CONC1=O` [CYCLOSERINE]: the inhibition at 5 µg/mL in experiment [6] was found to be 50%. In experiment [1], the MIC50 is 5 µg/mL (≈ 49 µM). This compound gave an inhibition at 10 µg/mL in experiment [4] of 71%.

With `NNC(=O)c1ccncc1` [ISONIAZID], the MIC50 in experiment [1] was less than 1 µg/mL. The compound further registered an inhibition at 1 µg/mL in experiment [8] of 100%.

With `CO[C@H]1/C=C/O[C@@]2(C)Oc3c(C)c(O)c4c(O)c(c(/C=N/N5CCN(C)CC5)c(O)c4c3C2=O)NC(=O)/C(C)=C\C=C\[C@H](C)[C@H](O)[C@@H](C)[C@@H](O)[C@@H](C)[C@H](OC(C)=O)[C@@H]1C` [RIFAMPIN], the MIC50 in experiment [1] was less than 1 µg/mL. The compound further showed an inhibition at 1 µg/mL in experiment [8] of 100%.
